# In the library only some 1.8% were active in any assay of this set; here they are far more common.
# Scp-1 inhibitor: inhibitors of human Scp-1 phosphatase. Recombinant Scp1, phosphopeptide, malachite green phosphate absorbance. inhibition, % at 20 µM. actives 0.88% (n = 340,000);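 active means inhibition above about 50% at 20 µM, limit read from the data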;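 further: plate controls were DMSO wells with enzyme for no effect and wells lacking enzyme for full effect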
# Target sequence (Q9GZU7 76-261 limits assumed): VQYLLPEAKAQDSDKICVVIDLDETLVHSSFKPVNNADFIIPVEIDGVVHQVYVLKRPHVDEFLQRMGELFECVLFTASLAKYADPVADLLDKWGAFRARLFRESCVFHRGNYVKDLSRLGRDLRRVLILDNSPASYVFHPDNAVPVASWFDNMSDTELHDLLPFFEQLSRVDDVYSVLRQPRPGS
#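 assay system = SCP-1 phosphatase catalytic domain, residues 76-261 | buffer or medium = 50 mM Tris acetate pH 5.5, 0.005% Tween-20, 10 mM MgCl2 | incubation = enzyme reaction 45 min at room temperature, colour 5 min, stabilisation 30 min | signal = Phosphate-binding colour reagent, absorbance read at 630 nm | measure = % inhibition at 20 µM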
# LMPTP block: blocks human LMPTP phosphatase; P24666; recombinant LMPTP-A, OMFP fluorogenic substrate, fluorescence intensity; inhibition, % at 20 µM; actives 0.22% (n = 360,000); AID 651560;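 active means compounds that cut the enzyme signal by at least half of the control window in the single-dose screen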;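 further: plate controls were DMSO wells with enzyme plus substrate for no effect and substrate without enzyme for full effect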
# Target sequence (P24666 whole entry, looked up): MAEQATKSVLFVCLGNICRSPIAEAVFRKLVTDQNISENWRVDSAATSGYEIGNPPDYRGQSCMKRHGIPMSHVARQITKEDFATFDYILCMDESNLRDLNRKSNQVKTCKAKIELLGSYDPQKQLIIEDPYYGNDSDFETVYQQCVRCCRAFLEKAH
#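 Test system – LMPTP-A enzyme · Amount – LMPTP-A at 0.625 nM final in the reaction · Buffer or medium – Bis-Tris pH 6.0, DTT, detergent · Reagent – OMFP 400 µM · Doses – single 20 µM dose · Schedule – reaction 50 min, room temperature, dark · Detection – fluorescence intensity of OMFP turnover product · Evaluation – percent inhibition versus substrate-only and uninhibited controls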
# SUMO1-SIM PPI: modulators of human SUMO1-mediated protein-protein interactions. inhibition, % at 20 µM. SUMO1 binding to a labelled peptide, TR-FRET, 1 h. actives 0.33% (n = 360,000). AID 602429. P63165; in the data active means inhibition above about 37%
# Target sequence (P63165 whole entry, looked up): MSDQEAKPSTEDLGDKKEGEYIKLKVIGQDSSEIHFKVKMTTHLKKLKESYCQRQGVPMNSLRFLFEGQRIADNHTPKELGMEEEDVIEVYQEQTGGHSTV
# HKDC1 inhibitor: blocks human hexokinase HKDC1 activity. Q2TB90. recombinant HKDC1, G6PDH/diaphorase resazurin coupled fluorescence. inhibition, % at 20 µM. actives 0.16% (n = 340,000). AID 493160;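 active means inhibition above about 35% when tested at 20 µM, limit read from the data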;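 further: plate controls were DMSO wells with enzyme for no effect and DMSO wells lacking enzyme for full effect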
#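 Test system: recombinant HKDC1 (HK5) hexokinase enzyme, produced in-house; Amount: enzyme 5 µg/mL final; Buffer or medium: Tris pH 8.0 buffer with MgCl2, Tween-20, BSA, BME; Reagent: glucose and ATP substrates; Doses: 20 µM test compound, 1% DMSO; Incubation: 90 min reaction incubation at room temperature, dark; Detection: resorufin fluorescence at 613 nm.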
# DNMT1 block: DNMT1 (human) enzyme inhibition; actives 0.83% (n = 360,000); P26358; DNMT1 molecular beacon, Hinp1I cleavage, fluorescence; inhibition (reported as % activation of signal), % at 10 µM; in the data active means inhibition above about 50%
# STEP block: STEP (human) phosphatase inhibition; P54829; recombinant STEP, OMFP fluorogenic substrate, fluorescence; inhibition, % at 20 µM; actives 0.25% (n = 360,000); AID 588621;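 active means inhibition at 20 µM, scaled per plate between control wells, above about 37%, limit read from the data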;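 further: 0% = DMSO with enzyme and substrate and 100% = substrate only without enzyme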
#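 System: STEP phosphatase, cell-free reaction; Buffer or medium: Bis-Tris pH 6.0 buffer with DTT, detergent; Incubation: 20 min at room temperature, dark; Measured by: fluorescence, 480/540 nm.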
# HKDC1 act conf2: confirmation of human HKDC1 activators; shares compounds with HKDC1 inhibitor; recombinant HKDC1, G6PDH/diaphorase resazurin fluorescence; active compounds read low; inhibition, % at 20 µM; actives 14% (n = 740);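 active means inhibition at or below a set negative limit, negative inhibition meaning the enzyme was activated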
# Starred values were filed as active, the others as inactive; · = no result given; ! = not active in a repeat.
SMILES,Scp-1 inhibitor,LMPTP block,SUMO1-SIM PPI,HKDC1 inhibitor,DNMT1 block,STEP block,HKDC1 act conf2
CCOC(=O)C1CCN(c2nc(C)cc(C)c2C#N)CC1,-4,1,2,-3,0,3,·
Cc1nc2c3cc(F)ccc3n(Cc3ccccc3)c2s1,-2,5,3,-60,-17,8,-61*
Cc1cc(Oc2ccc(C(C)(C)C)cc2)nc(N2CCOCC2)n1,-6,3,-2,33,0,6,-37*
Nn1cnnc1N/N=C/c1cc(Br)cc(Br)c1O,-2,-2,4,-52,-3,2,-32*
CC1(C(=O)NS(=O)(=O)C2CC2)CCCN(C(=O)c2ccc(F)c(Cl)c2)C1 (centres undefined),·,-2,8,·,0,0,·
CC(=O)OC[C@@H]1CN(Cc2ccccc2)C[C@H](n2cnc3c(N4CCOCC4)ncnc32)O1,·,-1,0,·,7,5,·
CC1CCN(C(=S)NC(=O)c2ccccc2)CC1,-2,-2,-5,-7,-4,1,·
CC(C)c1ccc(S(=O)(=O)/N=C2/C=C(Sc3ncn[nH]3)C(=O)c3ccccc32)cc1,2,9,92*,64*,32,15,61
CC(C)NC(=O)C1(C)CCN1C(=O)c1ccccc1 (centres undefined),·,-1,2,·,-1,-4,·
COc1ccc(Cn2c(C)nc3c(c2=O)c2nc4ccccc4nc2n3Cc2ccco2)cc1,95*,43,69*,33,96*,37,-10
CCNC(=S)NNC(=O)c1ccccn1,-9,-2,0,-25,4,0,·
Cn1c(-c2ccccc2)c(C(=O)CC#N)c2ccccc21,-3,2,0,-45,-3,0,-42*
CC1CN(C(=O)c2ccc(NS(=O)(=O)c3ccc(F)cc3)cc2)CC(C)O1 (centres undefined),7,-1,3,-2,1,-1,·
O=C(Nc1cccc(S(=O)(=O)NC2=NCCC2)c1)c1ccc(C(F)(F)F)cc1,-3,-1,5,-4,0,-1,·
COc1ccc(C(=O)c2coc3c2C(=O)C(=O)c2ccccc2-3)cc1,-3,3,-5,61*,-18,11,45
COc1cc(N(C)C)ccc1C=c1c2ccccc2n2c1cc(-c1ccccc1)[n+]2C,5,90*,-19,41*,-14,22,37
O=C1C=C(Nc2ccccc2C(=O)O)c2ccccc2C1=O,17,8,21,46*,55*,6,44
COc1ccc(-c2nn(-c3ccccc3)cc2C2CC(c3cccs3)=NN2C(=O)CCC(=O)O)cc1 (centres undefined),-16,-1,-16,0,-2,4,·
NC1=C(Cl)C(=O)c2ccc(S(N)(=O)=O)cc2C1=O,0,6,6,-134,80*,9,-43*
CC(=NNC(=S)N1CCCCC1)c1cccc(C)n1,-8,-1,-4,-40,-3,24,-40*
O=C1C=CC2(C=C1)O[C@H](Cc1ccccc1)[C@@H](Cc1ccccc1)O2,-5,1,3,38*,-13,3,3
Clc1ccccc1Nc1nc(-c2ccncc2)nc2ccccc12,-4,1,-4,4,3,0,·
COC1=CC(=O)c2c(ccc3ncnc(N)c23)C1=O,-8,9,72*,87*,103*,7,88
COC(=O)C1(C(=O)OC)C[C@H](c2cccs2)N(Cc2ccccc2OC)[C@@H]1c1ccc(F)cc1,·,2,2,·,·,·,·
COc1ccc2cc(CCNC(=O)c3ccc(S(=O)(=O)N4CCCC4)cc3)c(=O)[nH]c2c1,-10,0,2,33,3,2,60
SMILES,Scp-1 inhibitor,LMPTP block,SUMO1-SIM PPI,HKDC1 inhibitor,DNMT1 block,STEP block,HKDC1 act conf2
CCN(CC)C(=O)c1ccc(C(=O)c2c(C)cc(C)cc2C)cc1,0,1,-3,39*,0,0,-40*
Cc1cc(NC(=O)CSc2ncnc3sccc23)no1,2,0,-2,7,3,-2,·
C[n+]1ccccc1/C=C/c1cc(Br)ccc1O,-10,1,-24,10,-9,1,·
Cc1ccc(C(=O)NCc2ccncc2)cc1S(=O)(=O)N1CCCCC1,-10,-1,1,2,-1,-2,·
COc1cc(NC(=O)Nc2cccn3nc(COCCO)nc23)cc(OC)c1OC,·,0,2,·,4,-2,·
CCOC(=O)C1(C)CCN1C(=O)c1ccccc1Br (centres undefined),·,-1,-1,·,5,1,·
O=C1/C(=C/Nc2cccc([N+](=O)[O-])c2)CCc2ccccc21,-14,5,-21,41*,-25,9,5
O=C(COc1ccc(S(=O)(=O)N2CCCC2)cc1)NCc1ccco1,26,0,2,-6,18,3,·
CCc1nc2sc3c(=O)[nH]cnc3c2c2c1CSC(C)(C)C2,12,-3,3,37*,-1,0,31
CCCn1c(SCC(=O)NCc2ccc3c(c2)OCO3)n[nH]c1=O,-2,0,3,-6,2,-3,·
O=C(NNC(=O)c1cc(-c2ccco2)nc2ccccc12)c1ccccc1,-1,0,-9,2,24,-3,·
COc1ccc(N2CC(O)=C(c3nc(-c4ccccc4)cs3)C2=N)cc1,-1,3,-6,3,5,1,·
Cc1cccnc1C(c1ccc(F)cc1)N(C)C(=O)C1CCN(CCOc2ccc(Cl)cc2Cl)CC1 (centres undefined),·,1,7,·,-10,15,·
CN(C)c1ccc(C=c2c3ccccc3n3c2cc(-c2ccccc2)[n+]3C)cc1,10,89*,-61,37*,29,11,23
CCCc1nc2ccccc2c(C(=O)OCC(=O)N2CCc3ccccc32)c1CC,-2,4,-2,1,-7,2,·
NC(=NCCCCCCN=C(N)/N=C(\N)Nc1ccc(Cl)cc1)/N=C(\N)Nc1ccc(Cl)cc1,-17,0,-123,53*!,-60,6,46
O=C(CN(C(=O)CCC(=O)Nc1ccccn1)c1ccc2c(c1)OCO2)NCc1ccc(F)cc1,-3,0,5,-46,-1,-2,31

# Source: PubChem BioAssay (Sanford-Burnham Center for Chemical Genomics)
